From ChEMBL document CHEMBL1149790, “Synthesis of some novel thiourea derivatives obtained from 5-[(4-aminophenoxy)methyl]-4-alkyl/aryl-2,4-dihydro-3H-1,2,4-triazole-3-thiones and evaluation as antiviral/anti-HIV and anti-tuberculosis agents” (Eur J Med Chem, 2008)
Values after ≈ are worked out from the molar mass of the structure shown. Active and inactive are the calls of the source. No cut-off for these calls is given here.

Key:
[1] = system: Human immunodeficiency virus 1; test: Antiviral activity against HIV1 3B in human MT4 cells assessed as protection against virus-induced cytopathogenicity by MTT assay; type: functional, organism-based; set-up: Activity: concentration or dose not given beside the values; conditions: for IC50: Human immunodeficiency virus 1, 3B, MT4
Outline: (§1)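 MT-4 cells at 6 × 10⁵ cells/ml infected with HIV-1 IIIB or HIV-2 ROD at 100–300 CCID50; compounds in serial five-fold dilutions, triplicate mock- and virus-infected wells. MTT viability read at 540 and 690 nm after 5 days, median OD of three wells; EC50 = 50% protection from viral cytopathic effect.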

[2] = system: Human immunodeficiency virus 2; test: Antiviral activity against HIV2 ROD in human MT4 cells assessed as protection against virus-induced cytopathogenicity by MTT assay; type: functional, organism-based; set-up: Activity: concentration or dose not given beside the values; conditions: for IC50: Human immunodeficiency virus 2, ROD, MT4; outline: as §1
[3] = Cytotoxicity against human MT4 cells by MTT assay; type: cell-based
Outline: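 Mock-infected MT-4 cells (6 × 10⁵ cells/ml) with serial five-fold compound dilutions in triplicate; MTT reduction read at 540 and 690 nm after 5 days, median OD of three wells; CC50 = concentration reducing OD540 of mock-infected control by 50%.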

[4] = Cytotoxicity against human HeLa cells; type: cell-based
Outline: (§2)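 Uninfected cell cultures exposed to test compounds alongside antiviral assays; minimum cytotoxic concentration (MCC) = concentration causing a microscopically detectable alteration of cell morphology.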

[5] = system: Vesicular stomatitis virus; test: Antiviral activity against vesicular stomatitis virus in human HeLa cells assessed as inhibition of virus-induced cytopathogenicity; type: functional
Outline: (§3)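 Confluent cell monolayers (E6SM, HEL, HeLa or Vero, per line) inoculated with 100 CCID50 virus; 1 h adsorption, residual virus removed, then incubated with compound at 400, 200, 100 … µg/ml. Cytopathicity scored once complete in untreated virus controls; MIC = concentration inhibiting virus-induced cytopathicity.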

[6] = system: Coxsackievirus B4; test: Antiviral activity against Coxsackie virus B4 in human HeLa cells assessed as inhibition of virus-induced cytopathogenicity; type: functional; conditions: Enterovirus B; outline: as §3
[7] = system: Respiratory syncytial virus; test: Antiviral activity against respiratory syncytial virus in human HeLa cells assessed as inhibition of virus-induced cytopathogenicity; type: functional; outline: as §3
[8] = Cytotoxicity against human E6SM cells; type: cell-based; conditions: E6SM cells; outline: as §2
[9] = Cytotoxicity against human HEL cells assessed as alteration of cell morphology; type: cell-based; outline: as §2
[10] = system: Human alphaherpesvirus 1; test: Antiviral activity against HSV1 KOS in human E6SM cells assessed as reduction of virus-induced cytopathogenicity; type: functional; conditions: Human alphaherpesvirus 1, KOS; outline: as §3
[11] = system: Human alphaherpesvirus 1; test: Antiviral activity against HSV1 KOS in human HEL cells assessed as reduction of virus-induced cytopathogenicity; type: functional; conditions: Human alphaherpesvirus 1, KOS; outline: as §3
[12] = system: Human alphaherpesvirus 2; test: Antiviral activity against HSV2 G in human E6SM cells assessed as reduction of virus-induced cytopathogenicity; type: functional; conditions: Human alphaherpesvirus 2, G; outline: as §3
[13] = system: Human alphaherpesvirus 2; test: Antiviral activity against HSV2 G in human HEL cells assessed as reduction of virus-induced cytopathogenicity; type: functional; conditions: Human alphaherpesvirus 2, G; outline: as §3
[14] = system: Vesicular stomatitis virus; test: Antiviral activity against in Vesicular stomatitis virus in human E6SM cells assessed as reduction of virus-induced cytopathogenicity; type: functional; outline: as §3
[15] = system: Vesicular stomatitis virus; test: Antiviral activity against in Vesicular stomatitis virus in human HEL cells assessed as reduction of virus-induced cytopathogenicity; type: functional; outline: as §3
[16] = system: Human alphaherpesvirus 1; test: Antiviral activity against thymidine kinase deficient and acyclovir resistant HSV1 KOS in human E6SM cells assessed as reduction of virus-induced cytopathogenicity; type: functional; conditions: Human alphaherpesvirus 1, KOS; outline: as §3
[17] = system: Human alphaherpesvirus 1; test: Antiviral activity against thymidine kinase deficient and acyclovir resistant HSV1 KOS in human HEL cells assessed as reduction of virus-induced cytopathogenicity; type: functional; conditions: Human alphaherpesvirus 1, KOS; outline: as §3
[18] = system: Vero; test: Cytotoxicity against african green monkey Vero cells; type: cell-based; conditions: chlorocebus sabaeus; outline: as §2
[19] = system: Coxsackievirus B4; test: Antiviral activity against Coxsackie virus B4 in african green monkey Vero cells assessed as reduction of virus-induced cytopathogenicity; type: functional; conditions: Enterovirus B; outline: as §3
[20] = system: Punta Toro virus; test: Antiviral activity against Punta Toro virus in african green monkey Vero cells assessed as reduction of virus-induced cytopathogenicity; type: functional; outline: as §3
[21] = system: Human betaherpesvirus 5; test: Antiviral activity against human cytomegalovirus AD169 infected HEL cells assessed as reduction in virus plaque formation; type: functional, organism-based; conditions: Human betaherpesvirus 5, AD169, HEL
[22] = system: Human betaherpesvirus 5; test: Antiviral activity against human cytomegalovirus Davis infected HEL cells assessed as reduction in virus plaque formation; type: functional, organism-based; conditions: Human betaherpesvirus 5, Davis
[23] = system: Human alphaherpesvirus 3; test: Antiviral activity against TK+ VZV OKA infected HEL cells assessed as reduction in virus plaque formation; type: functional, organism-based; conditions: Human alphaherpesvirus 3, OKA
[24] = system: Human alphaherpesvirus 3; test: Antiviral activity against TK- VZV 07/1 infected HEL cells assessed as reduction in virus plaque formation; type: functional, organism-based; conditions: Human alphaherpesvirus 3, 07/1, HEL
[25] = system: Mycobacterium tuberculosis; test: Antitubercular activity against Mycobacterium tuberculosis H37Rv at 6.25 ug/ml by MABA assay; type: functional
[26] = system: Human respirovirus 3; test: Antiviral activity against Parainfluenza 3 virus in african green monkey Vero cells assessed as reduction of virus-induced cytopathogenicity; type: functional; outline: as §3
[27] = system: Mammalian orthoreovirus 1; test: Antiviral activity against Reo virus 1 in african green monkey Vero cells assessed as reduction of virus-induced cytopathogenicity; type: functional; outline: as §3
[28] = system: Sindbis virus; test: Antiviral activity against Sindbis virus in african green monkey Vero cells assessed as reduction of virus-induced cytopathogenicity; type: functional; outline: as §3
[29] = Cytotoxicity against human HEL cells assessed as reduction of cell growth; type: cell-based
Outline: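 HEL cells; CC50 = compound concentration reducing cell growth by 50%.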

| SMILES | Activity [1] | IC50 [1] | Activity [2] | IC50 [2] | CC50 [3] | MCC [4] | MIC [5] | MIC [6] | MIC [7] | MCC [8] | MCC [9] | MIC [10] | MIC [11] | MIC [12] | MIC [13] | MIC [14] | MIC [15] | MIC [16] | MIC [17] | Activity [18] | also measured |
| --- | --- | --- | --- | --- | --- | --- | --- | --- | --- | --- | --- | --- | --- | --- | --- | --- | --- | --- | --- | --- | --- |
| C=CCn1c(COc2ccc(N)cc2)n[nH]c1=S | 3.5% | > 125 µg/mL | 9% | > 125 µg/mL | > 125 µg/mL | > 400 µg/mL | > 400 µg/mL | > 400 µg/mL | > 400 µg/mL | > 400 µg/mL | > 400 µg/mL | > 400 µg/mL | > 400 µg/mL | 240 µg/mL (≈ 915 µM) | 240 µg/mL (≈ 915 µM) | > 400 µg/mL | > 400 µg/mL | > 400 µg/mL | > 400 µg/mL | 400 µg/mL | MIC [19]: > 80 µg/mL; MIC [20]: > 80 µg/mL; EC50 [21]: > 100 µg/mL; EC50 [22]: > 100 µg/mL; EC50 [23]: > 100 µg/mL; EC50 [24]: > 100 µg/mL; Activity [25]: inactive; MIC [26]: > 80 µg/mL; MIC [27]: > 80 µg/mL; MIC [28]: > 80 µg/mL; CC50 [29]: > 50 µg/mL |
| C=CCn1c(COc2ccc(NC(=S)Nc3ccccc3)cc2)n[nH]c1=S | 19% | > 20.2 µg/mL | 22.5% | > 20.3 µg/mL | 23.2 µg/mL (≈ 58.4 µM) | 80 µg/mL | > 16 µg/mL | > 16 µg/mL | > 16 µg/mL | 400 µg/mL | 400 µg/mL | > 80 µg/mL | > 80 µg/mL | > 80 µg/mL | > 80 µg/mL | 80 µg/mL (≈ 201 µM) | 80 µg/mL (≈ 201 µM) | > 80 µg/mL | > 80 µg/mL | 80 µg/mL | MIC [19]: 16 µg/mL (≈ 40.2 µM); MIC [20]: > 16 µg/mL; EC50 [21]: 45 µg/mL (≈ 113 µM); EC50 [22]: 45 µg/mL (≈ 113 µM); EC50 [23]: 9.9 µg/mL (≈ 24.9 µM); EC50 [24]: 26.8 µg/mL (≈ 67.4 µM); inhibition at 6.25 µg/mL [25]: 79%; MIC [26]: > 16 µg/mL; MIC [27]: > 16 µg/mL; MIC [28]: > 16 µg/mL; CC50 [29]: 42 µg/mL (≈ 106 µM) |
